Source: ChEMBL document CHEMBL4028903 (J Med Chem, 2017)
Active and inactive are the calls of the source. No cut-off for these calls is given here.

How the values were obtained:
[1] = tested on: Rattus norvegicus; assay: In vivo agonist activity at FXR in po dosed Sprague-Dawley rat assessed as induction of FGF15 protein level in plasma administered once daily for 14 days measured 24 hrs post last dose on day 14; format: functional, organism-based
[2] = AUC (0 to 24 hrs) in Sprague-Dawley rat at 1 mg/kg, po qd administered via gavage measured on day 11 by LC-MS/MS analysis; format: ADME, organism-based; parameters: time < 24 hr, dose 1 mg/kg, route oral; details: in vivo
[3] = tested on: Rattus norvegicus; assay: In vivo agonist activity at FXR in po dosed Sprague-Dawley rat assessed as induction of SHP mRNA level in ileum administered as single dose measured 7 hrs post dose by qPCR analysis; format: functional, organism-based
[4] = tested on: Rattus norvegicus; assay: Dose normalized AUC (0 to 24 hrs) in Sprague-Dawley rat at 0.1 mg/kg, po qd administered via gavage measured on day 11 by LC-MS/MS analysis; format: ADME, organism-based; details: in vivo
[5] = tested on: Rattus norvegicus; assay: Dose normalized AUC (0 to 24 hrs) in Sprague-Dawley rat at 0.3 mg/kg, po qd administered via gavage measured on day 1 by LC-MS/MS analysis; format: ADME, organism-based; details: in vivo
[6] = Cmax in Sprague-Dawley rat at 0.3 mg/kg, po qd administered via gavage measured on day 1 by LC-MS/MS analysis; format: ADME, organism-based; parameters: dose 0.3 mg/kg, route oral; details: in vivo
[7] = tested on: Rattus norvegicus; assay: In vivo agonist activity at FXR in Sprague-Dawley rat assessed as induction of SHP mRNA level in ileum at 0.01 mg/kg, po qd for 14 days measured 7 hrs post last dose on day 14 by qPCR analysis; format: functional, organism-based
[8] = tested on: Mus musculus; assay: Drug metabolism in mouse assessed as taurine conjugated metabolite formation at 5 mg/kg, iv or 10 mg/kg, po administered via gavage by LC-MS/MS analysis; format: ADME, organism-based; details: in vivo
[9] = tested on: Mus musculus; assay: Drug metabolism in mouse assessed as glycine conjugated metabolite formation at 5 mg/kg, iv or 10 mg/kg, po administered via gavage by LC-MS/MS analysis; format: ADME, organism-based; details: in vivo
[10] = tested on: Rattus norvegicus; assay: In vivo agonist activity at FXR in po dosed Sprague-Dawley rat assessed as induction of SHP mRNA level in liver administered once daily for 14 days measured 7 hrs post last dose on day 14 by qPCR analysis; format: functional
[11] = AUC (0 to 24 hrs) in Sprague-Dawley rat at 1 mg/kg, po qd administered via gavage measured on day 1 by LC-MS/MS analysis; format: ADME, organism-based; parameters: dose 1 mg/kg, time < 24 hr, route oral; details: in vivo
[12] = Drug uptake in Sprague-Dawley rat plasma at 0.3 mg/kg, po qd administered via gavage measured 7 hrs post last dose on day 14 by LC-MS/MS analysis; format: ADME, organism-based
[13] = tested on: Rattus norvegicus; assay: In vivo agonist activity at FXR in po dosed Sprague-Dawley rat assessed as reduction in serum triglyceride level administered once daily for 14 days measured 24 hrs post last dose; format: functional, organism-based
[14] = tested on: Rattus norvegicus; assay: Dose normalized AUC (0 to 24 hrs) in Sprague-Dawley rat at 0.3 mg/kg, po qd administered via gavage measured on day 11 by LC-MS/MS analysis; format: ADME, organism-based; details: in vivo
[15] = Drug uptake in Sprague-Dawley rat plasma at 0.03 mg/kg, po qd administered via gavage measured 1 hr post last dose on day 14 by LC-MS/MS analysis; format: ADME, organism-based
[16] = AUC (0 to 24 hrs) in Sprague-Dawley rat at 0.003 mg/kg, po qd administered via gavage measured on day 1 by LC-MS/MS analysis; format: ADME, organism-based; parameters: time < 24 hr, dose 0.003 mg/kg, route oral; details: in vivo
[17] = Terminal half life in rat at 3 mg/kg, iv by LC-MS/MS analysis; format: ADME, organism-based; details: in vivo, read-out: beta t1/2 (converted)
How it was run: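 Rats were dosed IV as a solution in 75% PEG300:25% D5W, or orally as a suspension in 0.5% methylcellulose, 0.5% Tween80 and 99% water.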

[18] = Half life in rat at 3 mg/kg, iv by LC-MS/MS analysis; format: ADME, organism-based; details: in vivo
How it was run: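 Single IV dose given as a solution. Mouse and rat received it in 75% PEG300:25% D5W. Dog received it in 20% PEG300, 5% solutol and 75% carbonate buffer pH = 8. Plasma was sampled for PK parameters.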

[19] = tested on: Rattus norvegicus; assay: In vivo agonist activity at FXR in Sprague-Dawley rat assessed as downregulation of CYP8B1 mRNA level in liver at >0.03 mg/kg, po qd for 14 days measured 7 hrs post last dose on day 14 by qPCR analysis; format: functional, organism-based
[20] = tested on: Rattus norvegicus; assay: In vivo agonist activity at FXR in Sprague-Dawley rat assessed as induction of BSEP mRNA level in liver at >0.1 mg/kg, po qd for 14 days measured 7 hrs post last dose on day 14 by qPCR analysis; format: functional, organism-based
[21] = tested on: Rattus norvegicus; assay: In vivo agonist activity at FXR in po dosed Sprague-Dawley rat assessed as induction of FGF15 mRNA level in ileum administered once daily for 14 days measured 7 hrs post last dose on day 14 by qPCR analysis; format: functional
[22] = AUC (0 to 24 hrs) in Sprague-Dawley rat at 0.003 mg/kg, po qd administered via gavage measured on day 11 by LC-MS/MS analysis; format: ADME, organism-based; parameters: time < 24 hr, dose 0.003 mg/kg, route oral; details: in vivo
[23] = Drug uptake in Sprague-Dawley rat liver at 0.1 mg/kg, po qd administered via gavage measured 1 hr post last dose on day 14 by LC-MS/MS analysis; format: ADME, organism-based; details: read-out: Drug uptake
How it was run: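 Drug concentration in liver was quantified from tissue homogenates, so these are total levels. Unbound liver concentration was not determined.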

[24] = tested on: Rattus norvegicus; assay: Dose normalized AUC (0 to 24 hrs) in Sprague-Dawley rat at 0.1 mg/kg, po qd administered via gavage measured on day 1 by LC-MS/MS analysis; format: ADME, organism-based; details: in vivo
[25] = tested on: Rattus norvegicus; assay: In vivo agonist activity at FXR in po dosed Sprague-Dawley rat assessed as induction of FGF15 protein level in plasma administered once daily for 14 days measured 7 hrs post last dose on day 14; format: functional, organism-based
[26] = Clearance in mouse at 5 mg/kg, iv by LC-MS/MS analysis; format: ADME, organism-based; details: in vivo
How it was run: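 Single IV dose given as a solution. Mouse received 5 mg/kg in 75% PEG300:25% D5W. Dog received 0.5 mg/kg in 20% PEG300, 5% solutol and 75% carbonate buffer pH = 8.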

[27] = Drug uptake in Sprague-Dawley rat plasma at 1 mg/kg, po qd administered via gavage measured 7 hrs post last dose on day 14 by LC-MS/MS analysis; format: ADME, organism-based
[28] = tested on: Rattus norvegicus; assay: In vivo agonist activity at FXR in po dosed Sprague-Dawley rat assessed as induction of BSEP mRNA level in liver administered once daily for 14 days measured 7 hrs post last dose on day 14 by qPCR analysis; format: functional
[29] = Dissociation constant, pKa of compound; format: physicochemical
[30] = tested on: Rattus norvegicus; assay: Drug metabolism in rat assessed as taurine conjugated metabolite formation at 3 mg/kg, iv or 1 mg/kg, po administered via gavage by LC-MS/MS analysis; format: ADME, organism-based; details: in vivo
[31] = Protein binding in rat plasma at 3 mg/kg, iv or 1 mg/kg, po administered via gavage by LC-MS/MS analysis; format: ADME, organism-based; details: read-out: PPB

O=C(O)c1cc(F)c2nc(N3C4CCC3CC(OCc3c(-c5ccccc5OC(F)(F)F)noc3C3CC3)C4)sc2c1 (stereo unspecified)
Activity [1]: inactive | AUC at 24 h [2]: 0.562 µM·h | Activity [3]: Dose-dependent effect | AUC/dose [4]: 796 nM·h | AUC/dose [5]: 390 nM·h | Cmax [6]: 13.5 nM | Activity [7]: Active | Drug metabolism [8]: Metabolite_Notdetected | Drug metabolism [9]: Metabolite_Notdetected | ED50 [10]: 0.02 mg/kg | AUC(0-t) at 24 h [11]: 0.461 µM·h | concentration at 7 h [12]: 13.8 nM | Activity [13]: Dose-dependent effect | AUC/dose [14]: 633 nM·h | concentration at 1 h [15]: 1.29 nM | AUC(0-t) at 24 h [16]: 0.002 µM·h | half-life [17]: 3.7 h | half-life [18]: 3.7 h | Activity [19]: Active | Activity [20]: Active | ED50 [21]: 0.05 mg/kg | AUC at 24 h [22]: 0.002 µM·h | concentration at 1 h [23]: 27.4 nM | AUC/dose [24]: 410 nM·h | Activity [25]: Dose-dependent effect | clearance [26]: 5.3 mL/min/kg | concentration at 7 h [27]: 40.5 nM | ED50 [28]: 0.02 mg/kg | pKa [29]: 4 | Drug metabolism [30]: Metabolite_Notdetected | fraction unbound [31]: 0.001
